Screens as filed in PubChem BioAssay.
Compounds with a hit are over-represented: about 4% of the library has one in this group of screens.
TAAR1 antag: human TAAR1 antagonists, primary screen, Fluo-8 calcium fluorescence, CHO RD-HGA16 cells; Trace amine-associated receptor 1 (Homo sapiens), Q96RJ0; antagonist; inhibition, % at 3 µM; hit rate 1.5% among 360,000;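 active means inhibition above a per-plate cutoff, the mean inhibition of test compounds on that plate plus 3 SD, cut at about 49% in these data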;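 further: 0% = DMSO plus EC80 beta-PEA response and 100% = DMSO alone without agonist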
Target sequence (Q96RJ0 whole entry, looked up): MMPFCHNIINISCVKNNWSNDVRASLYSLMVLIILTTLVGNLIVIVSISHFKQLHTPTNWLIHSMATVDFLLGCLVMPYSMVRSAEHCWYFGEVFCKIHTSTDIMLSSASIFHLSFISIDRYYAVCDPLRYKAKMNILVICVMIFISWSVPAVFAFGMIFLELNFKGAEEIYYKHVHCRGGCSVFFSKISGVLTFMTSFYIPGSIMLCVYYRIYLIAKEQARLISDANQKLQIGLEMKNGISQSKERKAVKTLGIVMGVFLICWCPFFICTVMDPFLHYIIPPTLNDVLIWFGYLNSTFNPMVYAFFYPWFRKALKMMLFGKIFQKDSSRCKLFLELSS
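Assay system: CHO-derived RD-HGA16 cells stably expressing human TAAR1 plus Gα16. Timing: 140 s kinetic read after compound, 140 s after agonist. Technique: kinetic Fluo-8 calcium fluorescence measurement. Measure: % inhibition of agonist calcium response.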
OX1R antag-1: OX1R (HCRTR1) antagonists, primary screen, fluorescence, CHO/OX1R cells, Fluo-8 calcium, orexin A | AID 434989, 2010 | Fluo-8 calcium fluorescence | inhibition, % at 5 µM | hit rate 0.43% among 330,000 | Orexin/Hypocretin receptor type 1 (Homo sapiens), O43613;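 active means inhibition above its plate's threshold, mean inhibition of all tested compounds on the plate plus 3 SD, cut at about 37% in these data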;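 further: 0% = orexin A challenge wells and 100% = SB-334867-A antagonist wells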
CHO parental Ca: ATP-evoked calcium signal inhibitors, parental CHO, primary screen, counter-screen for OX1R antagonist project, cell-based, fluorescence, Fluo-8 calcium dye | inhibition, % at 5.6 µM | parental CHO-K1, ATP-induced calcium, Fluo-8 fluorescence | AID 463079, 2010 | hit rate 0.63% among 330,000;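 active means inhibition above that plate's mean sample inhibition plus 3 SD, cut at about 26% in these data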;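 further: 0% = ATP-challenged DMSO wells and 100% = DMSO wells without ATP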
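Test system: untransfected parental CHO cell line. Compound: one dose, 5.6 µM nominal. Detection: intracellular calcium via Fluo-8 no-wash fluorescent dye. Measure: % inhibition. Benchmarks: ATP-challenged DMSO wells low, unchallenged DMSO wells high.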
TAAR1 ag: human TAAR1 agonists, primary screen, Fluo-8 calcium fluorescence, CHO RD-HGA16 cells; Trace amine-associated receptor 1 (Homo sapiens), Q96RJ0; vehicle wells 0%, saturating PEA agonist 100%; activation, % at 3 µM; hit rate 0.99% among 360,000; AID 624467, 2012;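 active means activation above the mean activation of all test compounds in the run plus 3 SD, cut at about 38% in these data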
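System: CHO RD-HGA16 cells carrying human TAAR1 plus Gα16; Incubation: 17-24 h seeding, 75 min 37 °C dye, 30 min RT; Measured by: Fluo-8 fluorescence, 5 s baseline then 140 s kinetic read; Control set: DMSO and PEA EC100; Replication: single well for each compound.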
OX1R antag-2: antagonists of human orexin 1 receptor (OX1R). Orexin/Hypocretin receptor type 1 (Homo sapiens), O43613. hit rate 1.8% among 330,000. OX1R-expressing cells, FRET antagonist read-out. inhibition, % at 6.6 µM; in the data active means inhibition mostly above about 38%, no sharp cut-off; inactive means mostly below about 40%;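 further: 0% = agonist challenge alone and 100% = reference antagonist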
Starred values were filed as active, the others as inactive; / = no result given.

SMILES	TAAR1 antag	OX1R antag-1	CHO parental Ca	TAAR1 ag	OX1R antag-2
CN(C)S(=O)(=O)c1cc(NC(=O)c2cc(=O)c3ccccc3o2)ccc1Cl	46.7	-22.6	-9.3	43.8*	12.9
CC(C)C[C@H](NC(=O)c1ccc(Cl)c(Cl)c1)C(=O)N1CCC[C@H]1C(=O)NCc1ccccc1	-20.0	/	/	0.6	/
O=C1CC(O)C(Cc2ccccc2)N1 (stereo not given)	-19.0	/	/	2.2	/
Cc1ccc(Nc2cc(C)c(O)c(C)c2)cc1	-25.4	-16.4	-17.3	-0.3	9.0
CCCCn1c(=O)nc2n(-c3ccccc3C)c3ccccc3cc-2c1=O	-2.8	-13.8	-9.8	0.2	17.1
Cc1ccc(C(C(=O)NC2CCCC2)N(C(=O)Cc2cccs2)c2ccc(C)c(C)c2)o1 (stereo not given)	22.3	13.2	39.7*	2.7	52.5*
COc1ccc(CN(C(=O)CSc2nnc(-c3c[nH]c4ccccc34)o2)c2ccc(F)cc2)cc1OC	81.7*	34.0	34.8*	26.5	81.5*
COc1ccc(-c2csc(NC(=O)c3ccccc3NS(=O)(=O)c3ccc(C)cc3)n2)cc1	47.5	11.5	6.9	3.9	43.4*
COc1cccc(NC(=O)c2oc3ccc(S(=O)(=O)N4CCOCC4)cc3c2C)c1	52.1*	-10.3	23.7	18.9	20.6
CC(=O)N1CCN(c2ccc(Oc3ccc([N+](=O)[O-])c(C(F)(F)F)c3)cc2)CC1	/	9.4	43.7*	/	50.6
COc1cccc(NC(=O)CN(C)C(=O)CSCC(=O)Nc2ccc(C)cc2)c1	5.9	12.2	-12.9	1.5	29.6*
CC1(C(=O)Nc2cnc3ccccc3c2)CCN1Cc1ccccc1OC(F)F (stereo not given)	61.6*	/	/	4.3	/
O=c1cc(-c2ccccc2)oc2cc(O)ccc12	-27.5	/	/	1.5	/
CC(C)NC(=O)C1(c2ccccc2)CC1(Cl)Cl (stereo not given)	8.7	-6.0	-3.7	2.2	4.2
c1ccc2c(c1)ccc1ccccc12	-31.6	-1.4	-14.0	7.5	6.9
O=C(N/N=C/c1ccc(F)cc1)c1cccc(NC(=O)c2ccccc2Cl)c1	54.2*	-30.1	-11.9	22.3	22.1
Cc1cc(C(=O)CSc2nc(N)cc(N)n2)c(C)n1CCc1ccc(F)cc1	16.6	-3.4	-4.2	38.9*	28.4
Cc1ccsc1CCNC(=O)C1CCC(=O)N(CCc2cccc(F)c2)C1 (stereo not given)	-13.2	-33.5	-10.8	9.3	1.0
COC(=O)CC1C(=O)NCCN1C(=O)c1ccc([N+](=O)[O-])cc1 (stereo not given)	-11.2	-4.5	-5.5	2.0	19.3
FC(F)Sc1ccc(NC(=S)NC2CCCC2)cc1	-10.8	10.7	59.9*	8.6	26.5
O=C(Nc1ccccc1)c1ccc(NCC2CCCO2)c([N+](=O)[O-])c1 (stereo not given)	-8.6	-8.7	-9.8	4.6	32.0
CCOC(=O)COn1c(=O)c(-c2ccc(OC)c(OC)c2)[n+]([O-])c2ccccc21	8.1	-39.8	-16.8	4.8	51.5*
Cc1ccc(-n2cc(-c3ccccc3)c3c(N4CCN(C)CC4)ncnc32)cc1	26.9	-37.3	8.9	9.4	5.4
Cc1c(NC(=O)c2ccccc2N(C)S(=O)(=O)c2ccccc2)c(=O)n(-c2ccccc2)n1C	-3.0	-12.1	-11.4	1.8	40.6*
CCOCCCN(C(=O)c1snc(C(N)=O)c1N)C(C(=O)NC1CCCC1)c1ccc(F)cc1 (stereo not given)	-15.8	-36.8	-26.9	0.1	9.6
SMILES	TAAR1 antag	OX1R antag-1	CHO parental Ca	TAAR1 ag	OX1R antag-2
Cc1nc2sc(C#N)c(N)c2c2c1CCCC2	-27.2	-20.2	-22.0	6.0	62.7
CN(C)c1ccc(-c2csc(C(O)c3ccccc3)n2)cc1 (stereo not given)	20.0	/	/	36.2	/
CCn1c2ccccc2c2nnc(SCc3ccccc3)nc21	13.6	-29.4	31.6*	0.5	40.0
COc1ccc(NC(=O)CN(C)CC(=O)Nc2ccc3c(c2)CCC3)cc1	11.3	-21.7	-27.3	14.0	35.0
COC(=O)c1cc2c(c3c4cc(OC)ccc4n(S(=O)(=O)c4cccc(C)c4)c13)C(=O)N(Cc1ccccc1OC)C2	-42.4	/	/	-0.8	/
COc1ccc(OC)c(NS(=O)(=O)c2ccc(Cl)nc2)c1	8.3	-26.1	-10.2	0.1	9.7
O=C(NCCN1C(=O)S/C(=C/c2cccnc2)C1=O)C1CC(=O)N(Cc2ccccc2)C1 (stereo not given)	-9.6	-22.0	-7.2	7.9	53.1*
Cc1ccc(CN(C)C(=O)COC(=O)CSc2ccc(C(N)=O)cc2[N+](=O)[O-])cc1	1.1	-24.5	-9.8	3.0	57.7*
O=C(Nc1ccc(N2CCOCC2)cc1)c1cc(-c2ccncc2)nc2ccccc12	22.3	-22.5	-19.8	10.5	18.1
COc1ccccc1N1CCN(C(=O)c2cc3sccc3n2C)CC1	28.5	-28.7	-24.2	19.7	17.2
O=C(/C=C\c1ccco1)Nc1nc(-c2ccc3ccccc3c2)cs1	49.3*	-4.5	-32.2	8.7	43.1
COc1cccc2cc(C(C)=O)c(=O)oc12	-0.3	0.6	-3.7	16.8	28.8
CSc1ccc(Cl)c(C(=O)NCCOc2cc(C)ccc2C(C)C)c1	41.5	46.5*	53.1*	-0.4	27.2
Cc1cccc(C(=O)Nc2cccc3cccnc23)c1	-12.7	/	/	-2.4	/
CN(CC(=O)Nc1cccc(F)c1)CC(=O)Nc1cccc2ccccc12	58.8*	0.7	-13.7	45.8*	10.5
Cc1ccc2nc(C)c(CN3CCN(c4ccc([N+](=O)[O-])cc4Cl)CC3)n2c1	-11.7	-0.5	33.8	42.6*	21.8
COc1ccc(-n2nc(C(=O)NCC(=O)N(C)Cc3ccccc3)c3ccccc3c2=O)cc1OC	48.7*	-26.8	-23.2	9.3	22.9
CN(c1ccccc1)S(=O)(=O)c1cccc(NC(=O)CN2CCCc3ccccc32)c1	-0.6	11.8	32.9*	-0.4	24.2
O=C1NC(=S)S/C1=C\c1cc(Cl)cc(Cl)c1O	65.1*	/	/	39.8*	/
CC(=O)CCC(=O)NC1CCCc2c1cnn2-c1ccc(C(C)(C)C)cc1 (stereo not given)	0.0	-4.2	8.8	3.2	0.1
COCc1cc(N2CCN(C(=O)OC(C)(C)C)C[C@H]2C)ccc1N1CC[C@H](O)C1	-19.1	/	/	1.8	/
Nc1ccc2nc3c(=O)n(C4CCCCC4)c(=O)[nH]c3nc2c1	33.4	46.1*	39.0*	88.0*	52.5
COc1ccc(C(=O)CSC2=NS(=O)(=O)c3cc(Cl)ccc3N2)cc1	-22.8	-10.8	-7.1	4.6	61.9*
